These results are taken from ChEMBL document CHEMBL1124203, “Phosphinic acid inhibitors of D-alanyl-D-alanine ligase” (J Med Chem, 1988).

Assay [1] concerns Escherichia coli. Nature of the assay: Minimum inhibitory concentration required for inhibition of D-alanyl-D-alanine ligase from Escherichia coli Tem 2+ 4351. It counts as functional. The procedure, abridged:
(§1)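 Organisms were mostly subcultured from agar into trypticase soy broth, 35 °C for 20 h; Pseudomonas was shaken at 250 rpm. MIC was the lowest concentration giving no visible growth or fewer than five colonies per spot.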

The test system of assay [2] is Escherichia coli. Nature of the assay: Minimum inhibitory concentration required for inhibition of D-alanyl-D-alanine ligase from Escherichia coli Tem 2+ 4351 in the presence of F-D-Ala ug/mL. In kind it is functional.
Assay [3] has as its system Klebsiella pneumoniae. Description: The inhibition of D-alanyl-D-alanine ligase from Klebsiella pneumoniae 4005 in the presence of F-D-Ala ug/mL. In kind it is functional.
The test system of assay [4] is Klebsiella pneumoniae. Description: Minimum inhibitory concentration required for inhibition of D-alanyl-D-alanine ligase from Klebsiella pneumoniae 4005. It counts as functional. The procedure, abridged:
as §1

Assay [5] deals with Pseudomonas aeruginosa. Nature of the assay: Minimum inhibitory concentration required for inhibition of D-alanyl-D-alanine ligase from Pseudomonas aeruginosa 4279 in the presence of F-D-Ala ug/mL. It counts as functional.
The test system of assay [6] is Pseudomonas aeruginosa. Description: Minimum inhibitory concentration required for inhibition of D-alanyl-D-alanine ligase from Pseudomonas aeruginosa 4279. It counts as functional. Summed up: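 Inocula were subcultured from agar into trypticase soy broth and grown at 35 °C for 20 h, with the Pseudomonas strain shaken at 250 rpm. MIC was taken as the lowest concentration giving no visible growth or fewer than five colonies per inoculation spot.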

Assay [7] deals with Enterococcus faecalis. Nature of the assay: Minimum inhibitory concentration required for inhibition of D-alanyl-D-alanine ligase from Streptococcus faecalis 2864. In kind it is functional. Summed up:
as §1

Assay [8] relates to Enterococcus faecalis. Description: Minimum inhibitory concentration required for inhibition of D-alanyl-D-alanine ligase from Streptococcus faecalis 2864 in the presence of F-D-Ala ug/mL. It counts as functional.
Assay [9] has as its system Enterobacter cloacae. Nature of the assay: Minimum inhibitory concentration required for growth inhibition of cloacae 2647.
Assay [10] concerns Escherichia coli. Description: Minimum inhibitory concentration required for growth inhibition of Escherichia coli 2891.
Assay [11] has as its system Proteus vulgaris. Nature of the assay: Minimum inhibitory concentration required for growth inhibition of proteus vulgaris 2829.
Assay [12] relates to Serratia marcescens. Nature of the assay: Minimum inhibitory concentration required for growth inhibition of Serratia marcescens 2840.
In assay [13] the test system is Escherichia coli. Description: Minimum inhibitory concentration required for growth inhibition of Escherichia coli DC2 4353.
The subject of assay [14] is Staphylococcus aureus. Nature of the assay: Minimum inhibitory concentration required for growth inhibition of Staphylococcus aureus 2865.
Assay [15] has as its system Salmonella typhimurium. Nature of the assay: Minimum inhibitory concentration required for growth inhibition of Salmonella Typhimurium 3860. Particulars: Salmonella enterica subsp. enterica serovar Typhimurium.
Assay [16] deals with Enterococcus faecalis. Description: Minimum inhibitory concentration required for growth inhibition of Streptococcus faecalis 2864.
The subject of assay [17] is D-alanine--D-alanine ligase (Enterococcus faecalis). Description: ATP dependent inhibition of D-alanine--D-alanine ligase after 4 hours at 10 uM concentration.
Assay [18] relates to Klebsiella pneumoniae. Description: Minimum inhibitory concentration required for growth inhibition of Klebsiella pneumoniae 4005.
Assay [19] relates to D-alanine--D-alanine ligase (Enterococcus faecalis). Nature of the assay: ATP dependent inhibition of D-alanine--D-alanine ligase after 24 hours at 10 uM concentration.
Assay [20] relates to Pseudomonas aeruginosa. Description: Minimum inhibitory concentration required for growth inhibition of Pseudomonas aeruginosa 4279.
For assay [21], the system named is Escherichia coli. Description: Minimum inhibitory concentration required for inhibition of D-alanyl-D-alanine ligase from Escherichia coli 2891. It counts as functional. Summed up: as §1
The subject of assay [22] is Escherichia coli. Description: Minimum inhibitory concentration required for inhibition of D-alanyl-D-alanine ligase from Escherichia coli DC2 4353. It counts as functional. The procedure, abridged:
as §1

In assay [23] the test system is Enterobacter cloacae. Description: Minimum inhibitory concentration required for inhibition of D-alanyl-D-alanine ligase from cloacae 2647. It counts as functional. The procedure, abridged: as §1
The subject of assay [24] is Proteus vulgaris. Description: Minimum inhibitory concentration required for inhibition of D-alanyl-D-alanine ligase from proteus vulgaris 2829. It counts as functional. Summed up: as §1
The test system of assay [25] is Salmonella typhimurium. Nature of the assay: Minimum inhibitory concentration required for inhibition of D-alanyl-D-alanine ligase from Salmonella Typhimurium 3860. In kind it is functional, Salmonella enterica subsp. enterica serovar Typhimurium. Particulars: Salmonella enterica. Summed up: as §1
Assay [26] concerns Serratia marcescens. Nature of the assay: Minimum inhibitory concentration required for inhibition of D-alanyl-D-alanine ligase from Serratia marcescens 2840. It counts as functional. Summed up: as §1
Assay [27] relates to Staphylococcus aureus. Nature of the assay: Minimum inhibitory concentration required for inhibition of D-alanyl-D-alanine ligase from Staphylococcus aureus 2865. In kind it is functional. The procedure, abridged: as §1

SMILES strings stand for the structures. Converted amounts (≈) assume the structure as drawn.

With `C[C@@H](CP(=O)(O)[C@@H](C)N)C(=O)O`, the MIC in the assay with Escherichia coli [1] was determined as 128 µg/mL (≈ 656 µM); in the assay with Escherichia coli [2] it was 128 µg/mL; in the assay with Klebsiella pneumoniae [3] it was 128 µg/mL; in the assay with Klebsiella pneumoniae [4], 128 µg/mL (≈ 656 µM); with Pseudomonas aeruginosa [5] it was 128 µg/mL; with Pseudomonas aeruginosa [6] it was 128 µg/mL (≈ 656 µM). Besides, the MIC in the assay with Enterococcus faecalis [7] amounted to 128 µg/mL (≈ 656 µM); in the assay with Enterococcus faecalis [8] it was 8 µg/mL.

As for `CCC(CP(=O)(O)C(C)N)C(=O)O` (centres undefined), the MIC in the assay with Enterobacter cloacae [9] is 256 µg/mL (≈ 1220 µM); in the assay with Escherichia coli [10] it was 256 µg/mL (≈ 1220 µM); against Proteus vulgaris [11] it was 128 µg/mL (≈ 612 µM); in the assay on Serratia marcescens [12], over 256 µg/mL; against Escherichia coli [13] it was 8 µg/mL (≈ 38.2 µM); against Staphylococcus aureus [14] it was over 256 µg/mL. The MIC with Salmonella typhimurium [15] was over 256 µg/mL; against Enterococcus faecalis [16], 2 µg/mL (≈ 9.56 µM).

For the compound `CSC(CP(=O)(O)C(C)N)C(=O)O` (centres undefined), the MIC against Enterobacter cloacae [9] was 128 µg/mL (≈ 563 µM); in the assay on Proteus vulgaris [11] it was 4 µg/mL (≈ 17.6 µM); against Serratia marcescens [12], 256 µg/mL (≈ 1130 µM); with Escherichia coli [13], 64 µg/mL (≈ 282 µM); in the assay on Klebsiella pneumoniae [18], 128 µg/mL (≈ 563 µM); in the assay with Staphylococcus aureus [14], over 256 µg/mL. Further, the MIC was found to be 64 µg/mL (≈ 282 µM) in the assay with Pseudomonas aeruginosa [20] and 4 µg/mL (≈ 17.6 µM) in the assay on Enterococcus faecalis [16]. Further, the inhibition in assay [17] and in [19] was 96% in each case.

Regarding `CCCCCCCC(CP(=O)(O)[C@@H](C)N)C(=O)O` (some centres undefined), the MIC in the assay on Escherichia coli [21] was 128 µg/mL (≈ 458 µM); with Escherichia coli [22], 32 µg/mL (≈ 115 µM); with Escherichia coli [1] it was 128 µg/mL (≈ 458 µM); against Enterobacter cloacae [23], 256 µg/mL (≈ 917 µM); against Klebsiella pneumoniae [4], 64 µg/mL (≈ 229 µM); against Pseudomonas aeruginosa [6], over 256 µg/mL. Further, the MIC with Proteus vulgaris [24] is 128 µg/mL (≈ 458 µM); against Salmonella typhimurium [25] it was 128 µg/mL (≈ 458 µM); in the assay with Serratia marcescens [26] it was over 256 µg/mL; with Staphylococcus aureus [27] it was 128 µg/mL (≈ 458 µM); in the assay on Enterococcus faecalis [7], 64 µg/mL (≈ 229 µM). Moreover, the inhibition turned out to be 75% in assay [17] and 53% in assay [19].

For `CC(N)P(=O)(O)CC(CCCc1ccccc1)C(=O)O` (centres undefined), the MIC is over 256 µg/mL against Enterobacter cloacae [9]; 128 µg/mL (≈ 428 µM) in the assay with Escherichia coli [10]; over 256 µg/mL against Proteus vulgaris [11]; over 256 µg/mL against Serratia marcescens [12]; 128 µg/mL (≈ 428 µM) with Escherichia coli [13]; 256 µg/mL (≈ 855 µM) in the assay on Klebsiella pneumoniae [18]. Also, the MIC against Staphylococcus aureus [14] was 256 µg/mL (≈ 855 µM); in the assay with Pseudomonas aeruginosa [20] it was over 256 µg/mL; against Salmonella typhimurium [15], 128 µg/mL (≈ 428 µM); in the assay on Enterococcus faecalis [16], 256 µg/mL (≈ 855 µM).
